Screening data: PubChem BioAssay, several laboratories
Runt-CBFb FRET – Runt domain-CBFb interaction inhibition; Q01196+Q13951; inhibition, % at 20 µM; 220,000 compounds, 0.46% hits; Cerulean-Runt/Venus-CBFb FRET ratio 530/480, 1 h;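 active = inhibition over about 50% at 20 µM in the single-dose screen, limit read from the data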;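 also: 0% = DMSO wells and 100% = excess unlabeled CBFb competitor control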
Target sequence (Q01196 whole entry, looked up, the tested form may be a part): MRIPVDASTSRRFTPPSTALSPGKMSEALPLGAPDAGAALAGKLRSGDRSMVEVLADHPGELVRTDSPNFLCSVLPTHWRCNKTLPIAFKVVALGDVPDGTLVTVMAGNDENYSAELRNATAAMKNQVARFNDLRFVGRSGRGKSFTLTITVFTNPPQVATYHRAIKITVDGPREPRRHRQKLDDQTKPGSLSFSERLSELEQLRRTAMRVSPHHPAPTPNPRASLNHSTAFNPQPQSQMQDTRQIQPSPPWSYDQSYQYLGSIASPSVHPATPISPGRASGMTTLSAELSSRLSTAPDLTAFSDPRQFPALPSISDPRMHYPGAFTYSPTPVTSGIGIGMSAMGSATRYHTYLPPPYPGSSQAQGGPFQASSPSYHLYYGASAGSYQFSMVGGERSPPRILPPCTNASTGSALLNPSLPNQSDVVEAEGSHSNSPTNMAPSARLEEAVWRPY
Target sequence (Q13951 whole entry, looked up, the tested form may be a part): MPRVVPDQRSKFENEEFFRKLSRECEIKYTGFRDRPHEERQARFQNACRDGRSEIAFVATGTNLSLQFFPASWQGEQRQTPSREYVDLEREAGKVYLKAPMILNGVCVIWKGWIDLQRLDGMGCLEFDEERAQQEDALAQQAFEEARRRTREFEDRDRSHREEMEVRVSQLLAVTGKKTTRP
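Doses: 20 µM compound in 1% DMSO | Material: Cerulean-labeled Runt domain protein | Amount: Each fluorescent fusion protein 100 nM | Schedule: Two 1 h room-temperature incubations shielded from light | Measured by: FRET fluorescence | Evaluation: Loss of energy transfer signal | Controls: Unlabeled CBFb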
Tb hexokinase – blocks Trypanosoma brucei hexokinase 1 activity. AID 1430. 220,000 compounds, 0.11% hits. inhibition, % at 10 µM. recombinant TbHK1, G6PDH-coupled NADH A340;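 active = inhibition of 50% or more in the single-dose primary screen; inactive = inhibition below 50%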
Hck-Nef inh – blocks Nef-activated human Hck kinase. inhibition, % at 20 µM. Recombinant Hck-YEEI plus Nef, Z-Lyte FRET kinase assay. AID 463187. P08631. 220,000 compounds, 0.68% hits;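 active = Hck-Nef kinase inhibition above about 50%, limit read from the data; inactive = inhibition below that limit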;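 also: 0% = DMSO with Hck plus Nef and 100% = Hck alone without Nef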
Runt-SMMHC FRET – blocks binding of human RUNX1 Runt domain to CBFb-SMMHC; Q01196+Q13951; Cerulean-Runt/Venus-CBFb-SMMHC FRET ratio 530/480, 1 h; inhibition, % at 20 µM; 220,000 compounds, 0.74% hits; AID 1434;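 active = mean inhibition across duplicate retests at 20 µM reaching about 50%, limit read from the data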;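 also: 0% = DMSO wells and 100% = wells with excess untagged CBFb-SMMHC; inhibitors lower the FRET ratio by blocking Runt binding to CBFb-SMMHC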
14-3-3 Bad inh – disrupts binding of bovine 14-3-3 zeta to phospho-Bad peptide. P63103. TR-FRET 14-3-3zeta/Dy647-pBad peptide displacement, 1 h. inhibition, % at 21.7 µM. 220,000 compounds, 0.71% hits;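 active = inhibition above about 70%, limit read from the data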;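 also: 0% = full 14-3-3 plus peptide FRET controls and 100% = background without 14-3-3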
RanGTP-Imp inh – inhibitors of RanGTP-importin-beta interaction, primary screen, biochemical, FRET, CFP-Ran, YFP-importin-beta, homogeneous. cell-free CFP-Ran/YFP-importin-beta FRET ratio. inhibition, % (test concentration not listed). 300,000 compounds, 1.1% hits. AID 2216;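 active = more than half of the replicate wells show a fall in the fluorescence ratio signal beyond about 16%, limit read from the data, passing the limit was not always enough; inconclusive = exactly half of the replicate wells pass the set limit; inactive = fewer than half of replicates pass the limit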;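 also: 0% = DMSO wells and 100% = Ran loaded with GDP instead of GTP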
YIC FRET counter – counter-screen YIC FRET for RanGTP-importin-beta inhibitors | shares compounds with RanGTP-Imp inh | Purified YIC probe, intramolecular FRET ratio YFP/CFP | IC50, µM | 1,000 compounds, 40% hits;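 active = fitted half-maximal inhibitory concentration no more than tenfold above the top dose tested; inconclusive = flat fit with 30 to 70% activity, or poor fit; inactive = half-maximal concentration beyond tenfold above the top dose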
* marks the source's active call; other numbers are inactive results; ? = inconclusive; · = not tested or not shown. Sampled rows, rich in hits. Any-hit rate of the full collection: about 2.2%.

SMILES	Runt-CBFb FRET	Tb hexokinase	Hck-Nef inh	Runt-SMMHC FRET	14-3-3 Bad inh	RanGTP-Imp inh	YIC FRET counter
CC(C)Cc1ccc(CN2CCC(n3nccc3NC(=O)C3CCCC3)CC2)cc1	·	·	·	·	·	22*	>50
O=C(O)CCCN1C(=O)C2C3CC(C2C1=O)C1C(c2ccccc2)c2sc(=O)[nH]c2SC31 (stereo not given)	14	1	-76	15	5	8	·
Cc1nnc(NC(=O)C2CC(=O)N(c3ccccc3)C2)s1 (stereo not given)	·	·	·	·	·	2	·
Cc1ccc(C(=O)NCc2ccco2)cc1S(=O)(=O)N1CCOCC1	·	-2	1	-11	-3	25*	>50
CCC1CCCCN1C(=O)N[C@@H](Cc1ccccc1)C(=O)O (stereo not given in full)	-3	1	1	-2	-5	1	·
CC(=O)N(c1ccc(Cl)cc1)c1c[nH]c2ccccc12	-1	8	0	1	-16	26*	>50
Cc1c(Cl)c([N+](=O)[O-])nn1CCCC(=O)Nc1sc2c(c1C(N)=O)CCC(C)C2 (stereo not given)	-1	6	-1	3	3	24*	>50
Cc1ccc(S(=O)(=O)N2CCN(C(=O)C3CCN(C(=O)c4ccc(F)cc4)CC3)CC2)c(C)c1	·	·	·	·	·	5	·
COc1cccc(/C=N/NC(=O)c2ccc3nc[nH]c3c2)c1O	4	-22	-11	6	-9	6	·
CC(C)c1ccccc1NC(=O)C1C2C=CC(C2)C1C(=O)O (stereo not given)	·	·	·	·	·	24*	>50
C=CCn1c(SCCOc2ccc(OC)cc2)nnc1C(CO)NC(=O)c1ccc(OC)cc1 (stereo not given)	2	4	-11	-5	4	19*	>50
COc1ccc(/C=N/NC(=O)c2ccccc2O)cc1Cn1cc([N+](=O)[O-])cn1	3	-13	27	-1	-5	5	·
COc1cc(NC(=O)Cn2ncc(Cl)c(Cl)c2=O)c(C)cc1[N+](=O)[O-]	0	-10	16	-4	-11	27*	>50
O=C(C1=C[C@H](c2ccccc2)C[C@H](OCCCCO)O1)N1CCOCC1	-1	-12	11	-2	-6	-1	·
Brc1cccc(OCCCNC2CCCC2)c1	·	·	·	·	·	-15	·
Cc1cc(-c2nnc(SCCC(=O)Nc3ccccc3)o2)no1	·	·	·	·	·	2	·
CC(=O)Nc1ccc(C(F)(F)F)cc1Cl	-2	-5	13	0	-2	6	·
C[C@@H]1CN([C@H](C)CO)C(=O)Cc2cc(NC(=O)Nc3ccc4c(c3)OCO4)ccc2O[C@@H]1CN(C)CC1CC1	·	·	·	·	·	·	>50
Cc1ccc(S(=O)(=O)c2cc3c(=O)n4cccc(C)c4nc3n(C3CCCCC3)c2=N)cc1	·	·	·	·	·	34*	3.9*
O=C(N=C1SC2CS(=O)(=O)CC2N1c1cccc(Cl)c1Cl)C1CC1 (stereo not given)	·	·	·	·	·	-2	·
COc1ccc(Nc2ccc(S(=O)(=O)N3CCCCC3)cc2[N+](=O)[O-])cc1Cl	-1	-1	-2	0	-5	-5	·
Cc1ccc(NC(=O)Cn2nc(C(F)(F)F)c3c2CCC3)cc1	0	-3	2	3	-8	22*	>50
CC(=O)Nc1cc(C(=O)N(C)Cc2ccco2)ccc1Sc1ccc(Cl)cc1	-1	-2	3	-2	1	18*	>50
O=C(O)C1CN(C(=O)c2cccc(Br)c2)C1	0	-11	-4	-1	-3	-1	·
N#Cc1cc(S(=O)(=O)c2ccccc2)c(N)[nH]c1=O	10	-6	1	35	·	9	·
SMILES	Runt-CBFb FRET	Tb hexokinase	Hck-Nef inh	Runt-SMMHC FRET	14-3-3 Bad inh	RanGTP-Imp inh	YIC FRET counter
c1ccc(-n2nnnc2-c2cnc(-c3cccnc3)nc2-c2cccs2)cc1	-3	-7	-5	-2	1	17*	>50
O=C(COc1ccccc1)Nc1c2c(nn1-c1ccccc1)CS(=O)C2 (stereo not given)	·	·	·	·	·	5	·
COc1cc2c(C(=O)NCc3ccc4c(c3)OCO4)cn(CC(C)C)c(=O)c2cc1OC	-2	-2	2	-5	3	1	·
O=c1nc(-c2ccccc2Cl)c2cc(F)ccc2[nH]1	·	·	·	·	·	25*	>50
COc1ccc(C(=O)Nc2sc3c(c2C#N)CCN(C(C)=O)C3)cc1	41	-16	26	62*	-6	42*	>50
Cc1cc2c(c(=O)n1C1CC1)C(c1cccc(Cl)c1)C(C#N)=C(N)O2 (stereo not given)	6	-5	0	3	-8	20*	>50
Cc1ccc2cc(C#N)c(N3CCCN(C(=S)NCCCN(C)C)CC3)nc2c1	·	·	·	·	·	19*	25*
O=c1c2ccccc2sc2ccc(C#CC3(O)CCCCC3)cc12	·	·	·	·	·	30*	22*
COc1ccc(Br)c(OC)c1C(=O)NC(=O)Nc1nc(C)cc(C)n1	0	-10	-19	0	0	2	·
CC12OC1C1(O)CCCC1=CC2=O (stereo not given)	·	·	·	·	·	20*	>50
COc1cc(C(=O)N2CCCN(c3nc4cc(C)ccc4cc3C#N)CC2)cc(OC)c1OC	4	·	·	44	·	52*	15*
COc1ccc(C2CC(=O)C3=C(C2)Nc2ccccc2N(C(=O)C2CC2)C3c2cccnc2)cc1OC (stereo not given)	1	-59	1	5	-3	-1	·
CC1=C(C(=O)OCc2ccccc2)C(c2ccc(Cl)cc2)NC(=O)N1CCCC(=O)O (stereo not given)	·	·	·	·	·	0	·
N#Cc1c(N)[nH]c(=S)c(C#N)c1-c1ccccc1	39	-20	3	62	0	31*	>50
COc1ccc(-c2cc(C(F)(F)F)n3nc(N)nc3n2)cc1	26	-35	38	59*	12	27*	21*
CCCC(=O)NNc1c2ccccc2nc2ccccc12	40	0	1	26	-8	21*	>50
COc1ccccc1C#Cc1ccc2c(=O)c3ccccc3n(C)c2c1	·	·	·	·	·	40*	0.72*
CCOC(=O)CNS(=O)(=O)c1ccc(S(=O)(=O)NC2CC2)cc1	·	·	·	·	·	1	·
O=C(Nc1cccnc1)c1ccc(C(=O)Nc2cccnc2)cc1	0	-7	19	3	-4	0	·
CCN(CC)c1ccc(/C=N/NC(=O)c2ccc3nc[nH]c3c2)c(O)c1	43	-17	8	62*	-6	38*	13*
CC(C)(CC(=O)O)CC(=O)Nc1ccc(Oc2ccc(C(C)(C)C)cc2)nc1	-3	-12	8	0	-19	1	·
COCCNC(=O)c1cccc(OC2CCN(Cc3cccc(SC)c3)CC2)c1	·	·	·	·	·	-1	·
CC(C)NC(=O)NC(=O)COC(=O)c1ccccc1O	-2	7	-16	-1	3	16*	>50
Cc1cccc(C(=O)NC2CCN(C(=O)Nc3ccccc3C)CC2)c1	0	4	21	-1	2	2	·
